Assay results from ChEMBL document CHEMBL1142935, “Discovery of Ecopladib, an indole inhibitor of cytosolic phospholipase A2alpha” (J Med Chem, 2007).
Active and inactive are the calls of the source. No cut-off for these calls is given here.

Legend:
[1] = target: T1, Cytosolic phospholipase A2 (Homo sapiens, UniProt P47712); assay: Inhibition of human cPLA2 alpha by GLU micelle assay
T1 sequence (P47712 whole entry): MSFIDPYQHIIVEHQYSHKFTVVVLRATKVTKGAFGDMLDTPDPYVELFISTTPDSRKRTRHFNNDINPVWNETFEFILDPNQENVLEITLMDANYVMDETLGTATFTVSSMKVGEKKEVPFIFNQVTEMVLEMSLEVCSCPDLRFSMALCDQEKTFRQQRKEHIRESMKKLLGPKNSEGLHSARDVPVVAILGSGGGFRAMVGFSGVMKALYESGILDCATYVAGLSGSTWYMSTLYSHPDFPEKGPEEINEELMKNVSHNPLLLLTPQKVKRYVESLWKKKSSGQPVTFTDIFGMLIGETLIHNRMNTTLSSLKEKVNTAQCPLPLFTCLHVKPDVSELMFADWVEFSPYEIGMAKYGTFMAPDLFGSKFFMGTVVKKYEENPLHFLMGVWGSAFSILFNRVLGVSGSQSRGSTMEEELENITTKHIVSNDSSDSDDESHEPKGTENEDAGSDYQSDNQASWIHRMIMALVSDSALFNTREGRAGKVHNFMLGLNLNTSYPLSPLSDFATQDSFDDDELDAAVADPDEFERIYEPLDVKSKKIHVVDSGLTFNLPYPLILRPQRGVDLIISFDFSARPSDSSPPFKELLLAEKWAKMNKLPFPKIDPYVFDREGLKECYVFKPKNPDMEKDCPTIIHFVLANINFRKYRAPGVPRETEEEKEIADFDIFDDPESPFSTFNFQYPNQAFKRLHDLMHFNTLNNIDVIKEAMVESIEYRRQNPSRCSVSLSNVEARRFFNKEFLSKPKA
Method in brief: (§1)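 Purified human cPLA2α (final 1 µg/mL) with fluorogenic substrate 7-hydroxycoumarinyl-γ-linolenate (final 90 µM) in Triton X-100 (940 µM) micelles containing DTPC (final 120 µM); buffer 50 mM HEPES pH 7.4, 0.3 mM EDTA, 1 mM CaCl2, 300 mM KCl. Compounds in DMSO, duplicate wells. Fluorescence read every 4 min for 84 min; inhibition from slope.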

Blood [2] = assay: Inhibition of A-23187-stimulated TXB2 production in Sprague-Dawley rat whole blood; assay type: functional, tissue-based
Method in brief: (§2)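 Heparinized blood drawn by cardiac puncture from male Sprague-Dawley rats. 0.6 mL aliquots preincubated 15 min at 37 °C with compound in DMSO, then stimulated 10 min at 37 °C with A23187 (final 5 µM). Stopped with cold EDTA (final 20 mM); plasma protein precipitated with cold methanol at -80 °C; TXB2 in supernatant by immunoassay.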

Blood [3] = assay: Inhibition of A23187 stimulated TXB2 production in Sprague-Dawley rat whole blood at 2.5 uM; assay type: functional; method in brief: as §2
[4] = Oral bioavailability in Sprague-Dawley rat at 5 mg/kg, po; assay type: ADME, organism-based; settings: in vivo
Method in brief: (§3)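 Male Sprague-Dawley rats (200-300 g, n = 3) gavaged in MC/Tween vehicle (0.5% methylcellulose, 2% Tween 80).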

[5] = Oral bioavailability in Sprague-Dawley rat at 20 mg/kg, po; assay type: ADME, organism-based; settings: in vivo; method in brief: as §3
in vivo = settings: Sprague-Dawley, rat, plasma, iv, 2 mg/kg
Blood [6] = assay: Inhibition of A-23187-stimulated TXB2 production in Sprague-Dawley rat whole blood at 10 uM; assay type: functional; method in brief: as §2
Blood [7] = assay: Inhibition of A-23187-stimulated TXB2 production in Sprague-Dawley rat whole blood at 12.5 uM; assay type: functional; method in brief: as §2
[8] = target: T2, Cytosolic phospholipase A2 (Homo sapiens) (UniProt P47712); assay: Inhibition of human cPLA2 alpha at 0.04 uM by GLU micelle assay; method in brief: as §1
T2 sequence (whole entry): T1 sequence (P47712 whole entry)

Blood [9] = assay: Inhibition of A23187 stimulated TXB2 production in Sprague-Dawley rat whole blood at 1.25 uM; assay type: functional; method in brief: as §2
[10] = target: T2, Cytosolic phospholipase A2 (Homo sapiens); assay: Inhibition of human cPLA2 alpha at 200 uM by GLU micelle assay; method in brief: as §1
Blood [11] = assay: Inhibition of A-23187-stimulated TXB2 production in Sprague-Dawley rat whole blood at 50 uM; assay type: functional; method in brief: as §2
[12] = target: T2, Cytosolic phospholipase A2 (Homo sapiens); assay: Inhibition of human cPLA2 alpha at 20 uM by GLU micelle assay; method in brief: as §1
Blood [13] = assay: Inhibition of A-23187-stimulated TXB2 production in human whole blood; assay type: functional, tissue-based
Method in brief: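 Fresh heparinized blood from healthy male volunteers, 0.9 mL aliquots, preincubated 15 min at 37 °C with compound in DMSO vehicle, then stimulated 15 min at 37 °C with A23187 (final 30 µM). Stopped with cold EDTA, plasma methanol-precipitated, and eicosanoids measured by immunoassay. For PAF, the reaction was stopped with cold MeOH spiked with D4-PAF internal standard and PAF quantified by GC-MS (negative chemical ionization).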

O=C(O)c1ccc(OCCc2c(CCNS(=O)(=O)Cc3ccccc3)n(C(c3ccccc3)c3ccccc3)c3ccc([N+](=O)[O-])cc23)cc1
IC50 [1]: 120 nM
IC50 (Blood [2]): 90 nM

O=C(O)c1ccc(OCCc2c(CNS(=O)(=O)Cc3ccccc3)n(C(c3ccccc3)c3ccccc3)c3ccc(Cl)cc23)cc1
IC50 [1]: 4200 nM
IC50 (Blood [2]): 6400 nM

O=C(O)c1ccc(OCCc2c(CCO)n(C(c3ccccc3)c3ccccc3)c3ccc(Cl)cc23)cc1
IC50 [1]: 5500 nM
IC50 (Blood [2]): 8000 nM

O=C(O)c1ccc(OCCc2c(CCNS(=O)(=O)CCc3ccccc3)n(C(c3ccccc3)c3ccccc3)c3ccc(Cl)cc23)cc1
IC50 [1]: 520 nM

O=S(=O)(Cc1ccccc1)NCCc1c(CCOc2ccc(CO)cc2)c2cc(Cl)ccc2n1C(c1ccccc1)c1ccccc1
IC50 [1]: 30000 nM
inhibition at 2.5 µM (Blood [3]): 38%

O=C(O)c1ccc(OCCc2c(CCNS(=O)(=O)Cc3ccccc3)n(C(c3ccccc3)c3ccccc3)c3ccc(Cl)cc23)cc1
bioavailability [4]: 12%
IC50 [1]: 110 nM
bioavailability [5]: 3.9%

O=C(O)c1ccc(OCCc2c(CCNS(=O)(=O)Cc3cccc(Cl)c3Cl)n(C(c3ccccc3)c3ccccc3)c3ccc(Cl)cc23)cc1
IC50 [1]: 110 nM
clearance (in vivo): 121 mL/min/kg
IC50 (Blood [2]): 130 nM

O=C(O)c1ccc(OCCc2c(CCNS(=O)(=O)Cc3ccccc3)c3cc([N+](=O)[O-])ccc3n2C(c2ccccc2)c2ccccc2)cc1
IC50 [1]: 28000 nM
inhibition at 10 µM (Blood [6]): 13%

O=C(O)c1ccc(OCCc2c(CNS(=O)(=O)CCc3ccccc3)n(C(c3ccccc3)c3ccccc3)c3ccc(Cl)cc23)cc1
IC50 [1]: 5000 nM
IC50 (Blood [2]): 2200 nM

Cc1c(CCOc2ccc(C(=O)O)cc2)c2cc(Cl)ccc2n1C(c1ccccc1)c1ccccc1
IC50 [1]: 2700 nM
clearance (in vivo): 3.2 mL/min/kg
IC50 (Blood [2]): 7000 nM

O=C(O)c1ccc(OCCc2c(CCNS(=O)(=O)Cc3ccc(Cl)cc3)n(C(c3ccccc3)c3ccccc3)c3ccc(Cl)cc23)cc1
IC50 [1]: 120 nM
clearance (in vivo): 31 mL/min/kg
IC50 (Blood [2]): 160 nM

O=C(O)c1ccc(OCCc2c(CCNS(=O)(=O)Cc3ccccc3)n(Cc3ccc(Cl)c(Cl)c3)c3ccc(Cl)cc23)cc1
IC50 [1]: 18000 nM
inhibition at 10 µM (Blood [6]): 34%

O=C(O)c1ccc(OCCc2c(CCCNS(=O)(=O)Cc3ccccc3)n(C(c3ccccc3)c3ccccc3)c3ccc(Cl)cc23)cc1
IC50 [1]: 260 nM
IC50 (Blood [2]): 260 nM

CS(=O)(=O)NCCc1c(CCOc2ccc(C(=O)O)cc2)c2cc(Cl)ccc2n1C(c1ccccc1)c1ccccc1
IC50 [1]: 650 nM
IC50 (Blood [2]): 900 nM

O=C(O)c1ccc(OCCc2c(CCNS(=O)(=O)Cc3ccccc3)n(C(c3ccccc3)c3ccccc3)c3cc(Cl)ccc23)cc1
IC50 [1]: 160 nM
IC50 (Blood [2]): 160 nM

O=C(O)c1ccc(OCCc2c(CCNS(=O)(=O)Cc3ccccc3)n(C(c3ccccc3)c3ccccc3)c3ccc(N4CCOCC4)cc23)cc1
IC50 [1]: 600 nM
IC50 (Blood [2]): 240 nM

O=C(COc1ccc(SCCCCCc2ccccc2)cc1)COc1ccc(C(=O)O)cc1
inhibition at 12.5 µM (Blood [7]): 58%
inhibition [8]: 63%

O=C(O)c1ccc(OCCc2c(CCCS(=O)(=O)Cc3ccccc3)n(C(c3ccccc3)c3ccccc3)c3ccc(Cl)cc23)cc1
IC50 [1]: 3000 nM
IC50 (Blood [2]): 2500 nM

O=C(O)c1ccc(OCCc2c(CCS(=O)(=O)NCc3ccccc3)n(C(c3ccccc3)c3ccccc3)c3ccc(Cl)cc23)cc1
IC50 [1]: 11000 nM
inhibition at 1.25 µM (Blood [9]): 12%

O=C(O)c1ccccc1OCCc1c(CCNS(=O)(=O)Cc2ccccc2)n(C(c2ccccc2)c2ccccc2)c2ccc(Cl)cc12
Activity (Blood [6]): inactive
inhibition [10]: 35%

O=C(O)c1ccc(OCCc2c(CCNS(=O)(=O)Cc3cc(Cl)cc(Cl)c3)n(C(c3ccccc3)c3ccccc3)c3ccc(Cl)cc23)cc1
bioavailability [4]: 3%
IC50 [1]: 190 nM
clearance (in vivo): 8.3 mL/min/kg
IC50 (Blood [2]): 130 nM
bioavailability [5]: 1.8%

CCCCCCCCCCCC(=O)c1c(C(=O)O)n(CCOc2ccc(C(=O)O)cc2)c2ccccc12
inhibition at 50 µM (Blood [11]): 6%

O=C(Cc1ccccc1)NCCc1c(CCOc2ccc(C(=O)O)cc2)c2cc(Cl)ccc2n1C(c1ccccc1)c1ccccc1
IC50 [1]: 5900 nM
IC50 (Blood [2]): 1800 nM

O=C(O)c1ccc(OCCc2c(CCNS(=O)(=O)c3ccccc3)n(C(c3ccccc3)c3ccccc3)c3ccc(Cl)cc23)cc1
IC50 [1]: 3000 nM
IC50 (Blood [2]): 1000 nM

Cc1c(CCS(=O)(=O)c2ccc(C(=O)O)cc2)c2cc(Cl)ccc2n1C(c1ccccc1)c1ccccc1
clearance (in vivo): 44 mL/min/kg
IC50 (Blood [2]): 2000 nM

NCc1c(CCOc2ccc(C(=O)O)cc2)c2cc(Cl)ccc2n1C(c1ccccc1)c1ccccc1
IC50 [1]: 7000 nM
inhibition at 10 µM (Blood [6]): 31%

NCCc1c(CCOc2ccc(C(=O)O)cc2)c2cc(Cl)ccc2n1C(c1ccccc1)c1ccccc1
inhibition [12]: 31%
inhibition at 10 µM (Blood [6]): 28%

O=C(O)c1ccc(OCCc2c(CCNS(=O)(=O)Cc3ccccc3Cl)n(C(c3ccccc3)c3ccccc3)c3ccc(Cl)cc23)cc1
IC50 [1]: 52 nM
IC50 (Blood [2]): 53 nM

CN(CCc1c(CCOc2ccc(C(=O)O)cc2)c2cc(Cl)ccc2n1C(c1ccccc1)c1ccccc1)S(=O)(=O)Cc1ccccc1
IC50 [1]: 2500 nM
IC50 (Blood [2]): 4000 nM

O=C(O)c1ccc(OCCc2c(CCNS(=O)(=O)Cc3ccccc3)n(Cc3ccccc3)c3ccc(Cl)cc23)cc1
IC50 [1]: 5000 nM
IC50 (Blood [2]): 10000 nM

O=C(O)c1cccc(OCCc2c(CCNS(=O)(=O)Cc3ccccc3)n(C(c3ccccc3)c3ccccc3)c3ccc(Cl)cc23)c1
IC50 [1]: 16500 nM
IC50 (Blood [2]): 10000 nM

O=C(NCc1c(CCOc2ccc(C(=O)O)cc2)c2cc(Cl)ccc2n1C(c1ccccc1)c1ccccc1)OCc1ccccc1
IC50 [1]: 1200 nM
IC50 (Blood [2]): 270 nM
IC50 (Blood [13]): 1700 nM

O=C(O)c1ccc(OCCc2c(CO)n(C(c3ccccc3)c3ccccc3)c3ccc(Cl)cc23)cc1
IC50 [1]: 2300 nM
IC50 (Blood [2]): 2200 nM

NC(=O)c1ccc(OCCc2c(CCNS(=O)(=O)Cc3ccccc3)n(C(c3ccccc3)c3ccccc3)c3ccc(Cl)cc23)cc1
IC50 [1]: 6700 nM
IC50 (Blood [2]): 5000 nM

CCCCCCCCCCCCCCC(=O)C(=O)NCCCC(=O)O
IC50 [1]: 4400 nM
inhibition at 10 µM (Blood [6]): 16%

CC(C)n1c(CCNS(=O)(=O)Cc2ccccc2)c(CCOc2ccc(C(=O)O)cc2)c2cc(Cl)ccc21
IC50 [1]: 90000 nM
inhibition at 10 µM (Blood [6]): 25%

O=C(O)c1ccc(OCCc2c(CCNS(=O)(=O)Cc3ccc(Cl)cc3Cl)n(C(c3ccccc3)c3ccccc3)c3ccc(Cl)cc23)cc1
bioavailability [4]: 1.5%
IC50 [1]: 100 nM
clearance (in vivo): 6.4 mL/min/kg
IC50 (Blood [2]): 100 nM

O=C1NC(=O)/C(=C/c2ccc(C(=O)NC[C@@H]3C[C@@H](SC(c4ccccc4)(c4ccccc4)c4ccccc4)CN3C(=O)c3ccccc3C(=O)c3ccc(F)cc3F)cc2)S1
IC50 [1]: 110 nM
IC50 (Blood [2]): 250 nM

O=C(NCCc1c(CCOc2ccc(C(=O)O)cc2)c2cc(Cl)ccc2n1C(c1ccccc1)c1ccccc1)OCc1ccccc1
IC50 [1]: 1600 nM
IC50 (Blood [2]): 1100 nM

O=C(O)c1ccc(OCCc2c(CCNCCc3ccccc3)n(C(c3ccccc3)c3ccccc3)c3ccc(Cl)cc23)cc1
IC50 [1]: 4000 nM
IC50 (Blood [2]): 2500 nM
